For one molecule, IC50, Activity and viability results are on record in ChEMBL document CHEMBL3745688, “Discovery of novel hybrids of diaryl-1,2,4-triazoles and caffeic acid as dual inhibitors of cyclooxygenase-2 and 5-lipoxygenase for cancer therapy” (Eur J Med Chem, 2016).

Structures are written as SMILES.

The subject of assay [1] is A549. Put plainly: Antiproliferative activity against human A549 cells after 72 hrs by MTT assay. It is filed as functional, cell-based. Conditions: A549, 72 h. In a few lines:
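Cells seeded at 5×10^4/well, grown 24 h at 37 °C in 5% CO₂, then exposed to compounds dissolved in DMSO at a range of concentrations for 72 h. MTT (5 mg/mL in PBS) added for 4 h, then OD read at 570 nm. IC50 taken from dose-response curves, mean ± S.D. of three independent experiments.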
Background: Formazan colour is commonly taken as a measure of viable cells.

Assay [2] has as its system A549. Put plainly: Induction of apoptosis in human A549 cells assessed as necrotic cells at 5 uM after 72 hrs by annexinV-APC/7-AAD staining based flow cytometry (reference value: 0.41%). It is filed as functional. Background: Flow cytometry measures light scatter and fluorescence of single cells or particles in a stream.
For assay [3], the system named is A549. The assay is described as follows: Induction of apoptosis in human A549 cells assessed as late apoptotic cells at 1 uM after 72 hrs by annexinV-APC/7-AAD staining based flow cytometry (reference value: 1.81%). It is filed as functional.
The test system of assay [4] is A549. Put plainly: Cell cycle arrest in human A549 cells assessed as accumulation at G2 phase after 72 hrs by propidium iodide staining based flow cytometry. It is filed as functional.
Assay [5] has as its system A549. The assay is described as follows: Induction of apoptosis in human A549 cells assessed as early apoptotic cells at 1 uM after 72 hrs by annexinV-APC/7-AAD staining based flow cytometry (reference value: 5.7%). It is filed as functional.
In assay [6] the test system is A549. Put plainly: Induction of apoptosis in human A549 cells assessed as early apoptotic cells at 5 uM after 72 hrs by annexinV-APC/7-AAD staining based flow cytometry (reference value: 5.7%). It is filed as functional.
In assay [7] the test system is A549. Put plainly: Induction of apoptosis in human A549 cells assessed as viable cells at 5 uM after 72 hrs by annexinV-APC/7-AAD staining based flow cytometry (Rvb =92.08%). Conditions: A549, 72 h, read-out: Activity. It is filed as functional.
Assay [8] deals with A549. Put plainly: Cell cycle arrest in human A549 cells assessed as accumulation at S phase at 1 uM after 72 hrs by propidium iodide staining based flow cytometry (reference value: 42.46%). It is filed as functional.
Assay [9] concerns A549. Put plainly: Induction of apoptosis in human A549 cells assessed as necrotic cells at 25 uM after 72 hrs by annexinV-APC/7-AAD staining based flow cytometry (Rvb =0.41%). It is filed as functional.
The test system of assay [10] is A549. Put plainly: Cell cycle arrest in human A549 cells assessed as accumulation at S phase at 5 uM after 72 hrs by propidium iodide staining based flow cytometry (reference value: 42.46%). It is filed as functional.
Assay [11] has as its system A549. Put plainly: Cell cycle arrest in human A549 cells assessed as accumulation at G1 phase at 1 uM after 72 hrs by propidium iodide staining based flow cytometry (reference value: 53.66%). It is filed as functional.
Assay [12] has as its target T1, Prostaglandin G/H synthase 1 (Bos taurus, UniProt O62664).
T1 sequence (O62664 whole entry): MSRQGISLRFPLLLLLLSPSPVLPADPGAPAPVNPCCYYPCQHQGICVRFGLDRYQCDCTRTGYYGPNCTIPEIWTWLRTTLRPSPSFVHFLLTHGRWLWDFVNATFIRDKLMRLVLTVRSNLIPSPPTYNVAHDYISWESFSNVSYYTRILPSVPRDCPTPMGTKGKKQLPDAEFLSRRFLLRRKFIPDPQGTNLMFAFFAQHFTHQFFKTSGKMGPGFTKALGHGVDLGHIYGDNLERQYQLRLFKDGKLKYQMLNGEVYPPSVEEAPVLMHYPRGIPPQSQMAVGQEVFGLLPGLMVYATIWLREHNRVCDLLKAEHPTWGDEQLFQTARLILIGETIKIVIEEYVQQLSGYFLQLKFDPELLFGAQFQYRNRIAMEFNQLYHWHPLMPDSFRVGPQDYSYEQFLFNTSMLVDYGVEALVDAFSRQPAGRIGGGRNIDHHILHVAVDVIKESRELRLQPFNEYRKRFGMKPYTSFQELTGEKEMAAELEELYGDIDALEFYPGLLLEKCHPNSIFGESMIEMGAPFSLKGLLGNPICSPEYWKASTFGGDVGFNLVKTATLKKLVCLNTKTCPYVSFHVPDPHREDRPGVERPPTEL
The assay is described as follows: Inhibition of COX1 in calf endotheliocyte assessed as 6keto-PGF1alpha production pretreated for 20 mins followed by addition of 10 uM arachidonic acid as substrate for 20 mins by radioimmuno assay. In a few lines:
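Endothelial cells from neonatal calf thoracic aorta plated at 1.0×10^6 in DMEM with 10% FBS and grown 24 h at 37 °C in 5% CO₂. Compound or DMSO added for 20 min, then arachidonic acid (10 μM) for another 20 min. 6-keto-PGF1α in the medium quantified by radioimmunoassay. IC50 is the mean of four determinations.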

Assay [13] has as its system A549. The assay is described as follows: Cell cycle arrest in human A549 cells assessed as accumulation at G2 phase at 1 uM after 72 hrs by propidium iodide staining based flow cytometry (reference value: 3.88%). It is filed as functional.
Assay [14] has as its system A549. Put plainly: Cell cycle arrest in human A549 cells assessed as accumulation at G1 phase at 5 uM after 72 hrs by propidium iodide staining based flow cytometry (reference value: 53.66%). It is filed as functional.

`CS(=O)(=O)c1ccc(-c2nc(SCCCOC(=O)/C=C/c3ccc(O)c(O)c3)nn2-c2ccc(F)cc2)cc1`: the values for the IC50 (in the assay with A549 [1]; in assay [12]) were 9.52 µM and 12.6 µM, respectively. Besides, the Activity with A549 [2] was 2.14%; in the assay on A549 [3] it was 3.13%; in the assay with A549 [4] it was “Dose-dependent effect”; in the assay with A549 [5], 9.73%; in the assay on A549 [6], 23.68%; in the assay with A549 [8] it was 42.92%. The Activity turned out to be 1.51% in the assay on A549 [9]; 40.9% with A549 [10]; 49.85% in the assay with A549 [11]; 7.24% in the assay on A549 [13]; 45.34% with A549 [14]. The viability at 5 µM in the assay on A549 [7] worked out at 67.8%.

Broadly, the IC50 is the concentration at which inhibition is half-maximal.
